In the library only some 1.2% were active in any assay of this set; here they are far more common.
GC-A act: GC-A (human) enzyme activation; HEK293 GC-A cells, cGMP TR-FRET, EC30 ANP; 0% at EC30 ANP, 100% saturating ANP; activation, % at 10 µM; hit rate 0.14% among 370,000; in the data active means activation above about 40%
HCV core dimer: HCV core protein dimerization inhibition; TR-FRET GST/Flag-core106 dimerization, 1536-well; inhibition, % at 5 µM; hit rate 0.33% among 300,000;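 active means inhibition above the mean of all tested compounds plus 3 SD, set per screening campaign, cut at about 45% in these data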
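Assay system: Tagged HCV core106 pair (GST and Flag) | Buffer or medium: KF-containing HEPES buffer, pH 7.45, DTT, CHAPS, BSA | Also added: Eu donor and XL665 acceptor anti-tag antibodies | Dosing: One concentration, 5 µM, in 0.5% DMSO | Timing: 4 h at 22.5 °C | Technique: TR-FRET 671 and 617 nm emission | Repeats: Singlicate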
ARFGAP1 inhibitor: inhibitors of rat ARFGAP1; hit rate 0.26% among 360,000; inhibition, % at 16.5 µM; Arfgap1-stimulated ARF1 GTP hydrolysis, GDP FP detection; Q62848;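 active means inhibition above a per-plate limit, mean inhibition of low control wells plus 3 SD, cut at about 25% in these data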
Target sequence (Q62848 1-136 limits assumed): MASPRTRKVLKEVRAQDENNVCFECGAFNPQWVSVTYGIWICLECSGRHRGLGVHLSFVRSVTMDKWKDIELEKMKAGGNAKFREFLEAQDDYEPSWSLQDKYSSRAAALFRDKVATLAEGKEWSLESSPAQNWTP
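Material: truncated rat Arfgap1 GAP domain; Incubation: compound-enzyme preincubation 20 min, reaction 120 min, detection 60 min, 25 °C; Read-out: percent inhibition of Arfgap1-stimulated GTP hydrolysis; Technique: FP, GDP Alexa 633 tracer displaced from anti-GDP antibody, 620/688 nm; Controls: No-Arfgap1 wells (100%) versus DMSO full-reaction wells (0%); Replication: single well per compound.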
ASAP1 inh: blocks human ASAP1-stimulated Arf1 GTP hydrolysis. hit rate 0.19% among 360,000. AID 624377. GDP FP detection. inhibition, % at 16.5 µM. Q9ULH1; in the data active means inhibition above about 25%
Fh CTSL1 inh: blocks F. hepatica cathepsin L1 in PFM18AAP counter-screen | inhibition, % at 5.96 µM | recombinant F. hepatica cathepsin L1, Z-Leu-Arg-MCA fluorescence | hit rate 0.49% among 300,000;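 active means inhibition above the mean of all tested compounds plus 3 SD, set per screening campaign, cut at about 17% in these data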
GC-B act: GC-B (human) receptor activation. activation, % at 10 µM. hit rate 0.11% among 370,000. HEK293-GC-B cells, CNP EC30, cGMP TR-FRET; 0% at EC30 CNP, 100% saturating CNP;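 active means activation at 10 µM reaching about 35% in either raw or pattern-adjusted values, limit read from the data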
ARFGAP1 confirm: confirmation of rat ARFGAP1 inhibitors; shares compounds with ARFGAP1 inhibitor; ARFGAP1-stimulated ARF1 GTP hydrolysis, GDP tracer FP; inhibition, % at 16.5 µM; hit rate 30% among 890; AID 651608;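 active means average inhibition over triplicates above the hit cutoff set in the earlier primary screen, cut at about 25% in these data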
Target sequence (Q62848 whole entry, looked up): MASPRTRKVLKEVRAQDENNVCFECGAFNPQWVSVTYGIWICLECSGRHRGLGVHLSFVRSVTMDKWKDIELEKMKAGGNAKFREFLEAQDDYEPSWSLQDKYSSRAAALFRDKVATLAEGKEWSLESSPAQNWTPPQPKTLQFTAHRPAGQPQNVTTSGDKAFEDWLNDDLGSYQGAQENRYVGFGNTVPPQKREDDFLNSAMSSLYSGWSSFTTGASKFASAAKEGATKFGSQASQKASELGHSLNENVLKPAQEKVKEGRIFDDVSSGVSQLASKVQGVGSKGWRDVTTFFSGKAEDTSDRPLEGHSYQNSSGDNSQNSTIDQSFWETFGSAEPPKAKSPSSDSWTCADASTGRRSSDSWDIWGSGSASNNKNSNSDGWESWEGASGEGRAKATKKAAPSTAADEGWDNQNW
Numbers stand for hits; i = inactive; nt = no result shown.

SMILES | GC-A act | HCV core dimer | ARFGAP1 inhibitor | ASAP1 inh | Fh CTSL1 inh | GC-B act | ARFGAP1 confirm
Fc1ccc(-c2nnc(Cc3ccc(Cl)cc3)o2)cc1 | i | i | 39.9 | i | i | i | i
CCOC(=O)[C@]12CCCC=C1N(CCCOC)C(=O)[C@@H]2CC(=O)N1CCN(C(=O)C2CC2)CC1 | i | nt | nt | nt | nt | i | nt
O=c1c2sc3nc(N4CCOCC4)c4c(c3c2nnn1Cc1ccccc1)CCCC4 | i | i | i | i | i | i | nt
CCCN(CCC)C(=O)C1CCCN(S(=O)(=O)c2ccc3c(c2)oc(=O)n3C)C1 (stereo not given) | i | i | i | i | i | i | nt
Cc1cccc(N2CC34C=CC(O3)C(C(=O)O)C4C2=O)c1 (stereo not given) | i | i | i | i | i | i | nt
COc1ccc(S(=O)(=O)N2CCCCC2)cc1N(C)S(=O)(=O)c1ccccc1 | i | i | i | i | i | i | nt
O=C(CSc1ccc(Cl)cc1)Nc1ccc(-c2nc3ccccc3[nH]2)cc1 | i | i | 25.4 | i | i | i | i
O=C(N/N=C/c1sc(=O)n(Cc2ccc(Br)cc2)c1Cl)c1ccco1 | i | i | 38.5 | i | i | i | 54.5
CC(=O)c1c(C)nc(Nc2nc3ccccc3s2)nc1C | i | i | 25 | i | i | i | i
COc1ccc(S(=O)(=O)N2CCCCCC2)cc1N(C)S(=O)(=O)c1ccccc1 | i | i | 26 | i | i | i | i
CCc1ccc([C@@H]2CC=C(C(=O)O)[C@H](c3ccc(Cl)cc3)N2S(=O)(=O)c2ccc(C)cc2)cc1 | i | i | i | i | i | i | nt
Cc1ccc(C)c(S(=O)(=O)ON2C(=O)c3ccccc3C2=O)c1 | i | i | i | i | i | i | nt
CC(=O)N1CCN(c2nc(-c3ccco3)c3c(c2C#N)CC(C)(C)SC3)CC1 | i | i | i | i | i | i | nt
O=C(N/N=C/c1ccc(OCc2ccccc2)cc1)c1ccncc1 | i | i | i | i | i | i | nt
Cc1ccc(CNC(=O)C(=O)NCC(c2ccco2)N2CCOCC2)cc1 (stereo not given) | i | i | i | i | i | i | nt
O=C(CN(C(=O)c1csnn1)c1ccccc1F)NCc1ccc2c(c1)OCO2 | i | i | 25.3 | i | i | i | i
Cc1ccc2[nH]c3c(=O)n(CC(=O)Nc4ccccc4N4CCN(C)CC4)ncc3c2c1 | i | i | 25 | i | i | i | 48
CC(=O)Nc1ccc(N2C(=O)CC(N3CCSCC3)C2=O)cc1 (stereo not given) | i | i | 25.4 | i | i | i | i
CCCCOC(=O)NC(NCC(O)c1ccccc1)(C(F)(F)F)C(F)(F)F (stereo not given) | i | i | 30.7 | i | i | i | i
O=C(NCc1ccc(Cl)cc1)C(=O)NCC(c1ccco1)N1CCOCC1 (stereo not given) | i | i | 30 | i | i | i | i
O/N=C\c1ccc2noc(-c3ccc(Cl)cc3)c2c1 | i | i | 24.9 | i | i | i | 28.8
CCn1c(SCC(=O)N2CCCc3ccccc32)nc2cccnc21 | i | i | i | i | i | i | nt
Cc1cc(NS(=O)(=O)c2ccc(NS(=O)(=O)c3ccc(Br)cc3)cc2)no1 | i | i | 27 | i | i | i | i
CC1CCCC2(C1)NC(=S)N(c1ccccc1)N2 (stereo not given) | i | i | i | i | i | i | nt
COc1ccc(N/N=C/c2c(C(=O)O)ccc3ccccc23)cc1 | i | i | 26.2 | i | i | i | 31.4
SMILES | GC-A act | HCV core dimer | ARFGAP1 inhibitor | ASAP1 inh | Fh CTSL1 inh | GC-B act | ARFGAP1 confirm
CCCCCn1c(=O)[nH]c2cc(C(=O)N3CCN(C(=O)OCC)CC3)ccc2c1=O | i | i | 25 | i | i | i | i
Cc1nc(NC(=O)C(C)(C)C)sc1-c1nc(N)sc1-n1cc(-c2ccccc2)nn1 | i | nt | i | i | nt | i | nt
CC(C)NC(=O)Cn1c(SCC(=O)N2c3ccccc3CC2C)nc2ccccc21 (stereo not given) | i | i | 31 | i | i | i | i
Cc1cc(NS(=O)(=O)c2ccc(NC(=S)NC(=O)c3cccc(S(=O)(=O)N(C)C)c3)cc2)no1 | i | i | 29 | i | i | i | 38
O=C1c2ccccc2C(=O)N1Cc1cc(Cl)c(O)c([N+](=O)[O-])c1 | i | i | i | i | i | i | nt
CC1CCCCN1CC(O)COCCC12CC3CC(CC(C3)C1)C2 (stereo not given) | i | i | 24.8 | i | i | i | i
CC(NC(=O)Cn1cnnn1)c1cccc(C(F)(F)F)c1 (stereo not given) | i | i | i | i | i | i | nt
C=CCOc1ccc(/C=N/NC(=O)c2cc3c(OC)cc(OC)cc3[nH]2)cc1 | i | i | i | i | i | i | nt
CC1CN(Cc2nc3c(c(=O)n(C)c(=O)n3C)n2CCCO)CC(C)O1 (stereo not given) | i | i | i | i | i | i | nt
O=C(N[C@@H](Cc1ccccc1)C(=O)NCc1ccc(F)cc1)C1CCNCC1 | i | i | i | i | i | i | nt
COc1ccc(CN(C)C(=O)Cn2cnc(C(=O)Nc3ccc(C)c(C)c3)n2)cc1OC | i | nt | 29.3 | i | nt | i | i
COc1ccccc1C(=O)c1nc2ccccc2n1C | i | i | 25.0 | i | i | i | i
Cc1ccc(CCNC(=O)C2CCN(C(=O)c3sccc3-n3cccc3)CC2)cc1 | i | i | i | i | i | i | nt
Cc1ccc(C(=O)NCCCNc2ccc(C(F)(F)F)cc2[N+](=O)[O-])cc1 | i | i | 24.6 | i | i | i | i
CCS(=O)(=O)C(=C1NCCO1)S(=O)(=O)CC | i | i | 24.8 | i | i | i | i
COC(=O)c1nnn(-c2cccc(Cl)c2)c1C(=O)OC | i | i | 25.4 | i | i | i | i
CCCC[n+]1ccn(C2=C([O-])c3ccccc3C(=O)/C2=N\S(=O)(=O)c2ccccc2)c1 | i | i | i | i | i | i | nt
O=C(Cc1c[nH]c2ccccc12)Nc1ccc(Nc2cccnc2)c(-c2ccc(Oc3ccccc3)cc2)c1 | i | nt | i | i | nt | i | nt
CCOC(=O)CNC(=O)CSc1nc(-c2ccc(OC)cc2)ns1 | i | i | i | i | i | i | nt
CS(=O)(=O)Nc1cccc(C2=NN(C(=O)c3ccco3)C(c3ccco3)C2)c1 (stereo not given) | i | i | i | i | i | i | nt
COc1ccc2cc(-c3[nH]ncc3CN3CCCC3c3nonc3C)ccc2c1 (stereo not given) | i | i | i | i | i | i | nt
Cn1nc(-c2ccc(C(=O)Nc3cccnc3)cc2)c2ccccc2c1=O | i | i | 25 | i | i | i | i
Nc1ccc2nc(-c3cccc(-c4nc5ccc(N)cc5[nH]4)c3)[nH]c2c1 | i | i | 60.2 | i | i | i | 106.1
Nc1cc2[nH]c(=O)c3ccccc3c2cc1[N+](=O)[O-] | i | nt | 28.0 | i | nt | i | i

Screening data deposited in PubChem BioAssay by several laboratories.
